Laboratory results: paper PMC11605122 (Nature Communications, 2024)
Entries after “also recorded” stand apart in the source; their conditions may differ.

Columns and labels:
[1] = cited from earlier work
GCGR and GLP-1R = conditions: vs cognate ligands; cited from earlier work
body weight, HFD-fed = assay type: in vivo, mouse; conditions: DIO mice, 1 week
GCGR = experiment: block of glucagon-induced glucose elevation in lean mice; assay type: in vivo, mouse
plasma FFAs = assay type: in vivo, mouse
eWAT explants = experiment: lipolysis; assay type: cell-based, mouse; conditions: 10 nM glucagon, 4 h
[2] = cited from earlier work; remark: listed apart in the source
[3] = cited from earlier work; remark: listed apart in the source
[4] = peptide concentration in plasma; assay type: in vivo, mouse; conditions: DIO mice, 24 h post-injection, 50 nmol/kg s.c., n = 6; cAMP bioassay
Method in brief: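 Plasma activity was read in a cAMP assay on CHO cells expressing human GLP-1R, in HBSS pH 7.4 with 25 mM HEPES, 0.1% BSA and 0.5 mM IBMX. Serial dilutions were run in duplicate for 30 min at RT with HTRF detection. Standards were reference peptide spiked into 0.2% (final) naïve plasma. Sample ratio = sample EC50/reference EC50; concentration = known top concentration/ratio.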

plasma insulin = assay type: in vivo, mouse; conditions: DIO mice, Fc-GLP1
Method in brief: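 Plasma ALT was read with Reflotron strips and plasma TGs by colorimetric assay. Serum FGF21 and plasma adiponectin and insulin were measured by ELISA.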

blood ketone bodies = assay type: in vivo, mouse; conditions: DIO mice, Fc-GLP1
Method in brief: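 DIO mice were fed 60%-fat HFD from 8 weeks of age, for 12 weeks (males) or 24 weeks (females); one male cohort was housed at 30 °C. The test compound was given s.c. every 2 days in 50 mM sodium phosphate/300 mM mannitol pH 6.9. Glucose and ketone bodies were read in tail-vein blood.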

BAT skin temperature = assay type: in vivo, mouse; conditions: DIO mice, Fc-GLP1
BAT, eWAT, iWAT = experiment: UCP1 and TH protein; assay type: in vivo, mouse; conditions: DIO mice, Fc-GLP1
[5] = test system: POMC neurons, arcuate nucleus; experiment: cFos-positive POMC neurons in ARC; assay type: in vivo, mouse; conditions: DIO mice, Fc-GLP1, 1 week
Method in brief: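 Brain slices were blocked 2 h at RT in PBS with 1% BSA and 0.1% Triton X-100. They were incubated overnight at 4 °C with anti-POMC and anti-c-Fos, then with secondary antibodies in 1% BSA/PBS for 2 h at RT, protected from light.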

OXM: native peptide oxyntomodulin, activates both GLP-1R and GCGR
half-life in circulation [1]: short half-life in circulation | affinity to GLP-1R and GCGR (GCGR and GLP-1R): reduced affinity compared with their cognate ligands

des-His1-[Glu9]-Glucagon (1-29) amide [GCGRant, reference compound]
body weight loss (body weight, HFD-fed; GCGRant alone (1 mg/kg i.p. daily)): 6.8 ± 0.46% | block of glucagon effect on glucose (GCGR): able to block the effect of glucagon in elevating glucose levels in lean mice

glucagon: native GCGR ligand
circulating FFAs / lipolysis (plasma FFAs; lean mice, glucagon (100 nmol/kg), 1 h): this effect was not detected at 1 h; also recorded: did not increase lipolysis at 1 h | circulating FFAs (plasma FFAs; lean mice, glucagon, 6 h post-injection): an increase of circulating FFAs at 6 h post-injection | lipolysis (eWAT explants): increased lipolysis in eWAT explants | FFA concentration, supraphysiological administration [2]: increased FFA concentration | plasma FFAs, physiological doses ([2]; humans): did not find elevation in plasma FFAs in humans | lipolysis ex vivo in WAT explants ([2]; wild-type or adipocyte-specific GCGR-deficient mice, 1 h): lack of effect of glucagon in lipolysis ex vivo in WAT explants

cotadutide
postprandial glucose, body weight, hepatic fat ([3]; obese/overweight individuals, type 2 diabetes): improved postprandial glucose excursions and reduced body weight and hepatic fat | glycemia, body weight, MASLD ([3]; phase 2b trial): reduced glycemia and body weight and improved metabolic-dysfunction associated steatotic liver disease (MASLD) | liver metabolism, MASH and fibrosis ([1]; C57BL/6J or ob/ob mice): more effective than obeticholic acid in improving liver metabolism and ameliorating MASH and fibrosis | liver inflammation and adipocyte apoptosis [1]: decreased liver inflammation and apoptosis in adipocytes

HGEGTFTSDVSSYLEGQAAKEFIAWLVKGG-linker-Fc [Fc-GLP1, reference compound]
peptide plasma level [4]: 105.1 ± 18.33 nM | loss of body weight (body weight, HFD-fed; Fc-GLP1 50 nmol/kg): 11.0 ± 0.46% | plasma insulin peak (plasma insulin): a lower insulin peak | plasma FFAs (plasma FFAs; DIO mice, Fc-GLP1, 6 h): elevation of FFAs was not observed | ketogenesis (blood ketone bodies): ketogenesis was not elevated | BAT temperature (BAT skin temperature): neither UCP1 nor BAT temperature were increased | UCP1 in BAT (BAT, eWAT, iWAT): neither UCP1 nor BAT temperature were increased | cFos positive POMC neurons [5]: an increase in cFos positive POMC neurons
